Results collected from several papers.
Protocols differ between the studies behind these lines. Values after ≈ are worked out from the molar mass of the structure shown.

SMILES | organism | test | test system | conditions | measurement | value
CO[C@H]1/C=C/O[C@@]2(C)Oc3c(C)c(O)c4c(c3C2=O)C2=NC3(CCN(CC(C)C)CC3)NC2=C(NC(=O)/C(C)=C\C=C\[C@H](C)[C@H](O)[C@@H](C)[C@@H](O)[C@@H](C)[C@H](OC(C)=O)[C@@H]1C)C4=O | Mycobacteroides abscessus | microbial growth, agar dilution | ATCC19977 |  | MIC | 11.2 µM
COc1ccc(C=NNC(=O)CSc2nc3c(C)cccc3c(=O)n2-c2ccccc2)cc1OS(C)(=O)=O | Pseudomonas aeruginosa | microbial growth, well diffusion |  | 20 µg/mL | inhibition zone | 2 mm
CC1(C)S[C@@H]2[C@H](NC(=O)[C@H](N)c3ccccc3)C(=O)N2[C@H]1C(=O)O | Kocuria | microbial growth, broth dilution |  |  | MIC | 1.34 µM
CNC(C)C1CCC(N)C(OC2C(N)CC(N)C(OC3OCC(C)(O)C(NC)C3O)C2O)O1 (stereo not shown) | Pseudomonas aeruginosa | microbial killing, broth dilution | ATCC27853 | 24 h | MBC | 8000 µM (≈ 3820 µg/mL)
CC(=O)c1sc(N/N=C/c2c(-c3ccccc3)nc3ncccn23)nc1C | Pseudomonas aeruginosa | microbial growth, well diffusion | ATCC27853 | 100 µg/mL | inhibition zone | 14 mm
CCCS(=O)(=O)Oc1ccc(C=NNC(=O)CSc2nc3c(C)cccc3c(=O)n2-c2ccccc2)cc1OC | Pseudomonas aeruginosa | microbial growth, well diffusion |  | 20 µg/mL | inhibition zone | 2 mm
Cc1ccc2[nH]nc(-c3nnc(Nc4ccc(F)cc4Cl)s3)c2c1 | Pseudomonas aeruginosa | microbial growth | ATCC27853 |  | MIC | 96.1 µg/mL
CN[C@H](CC(C)C)C(=O)N[C@H]1C(=O)N[C@@H](CC(N)=O)C(=O)N[C@H]2C(=O)N[C@H]3C(=O)N[C@H](C(=O)N[C@H](C(=O)O)c4cc(O)cc(O)c4-c4cc3ccc4O)[C@H](O)c3ccc(c(Cl)c3)Oc3cc2cc(c3O[C@@H]2O[C@H](CO)[C@@H](O)[C@H](O)[C@H]2O[C@H]2C[C@](C)(N)[C@H](O)[C@H](C)O2)Oc2ccc(cc2Cl)[C@H]1O | Kocuria | microbial growth, broth dilution |  |  | MIC | 0.67 µM
CCOC(=O)/C=C1/SC(N/N=C/c2c(-c3ccc(F)cc3)nc3ncccn23)=NC1=O | Pseudomonas aeruginosa | microbial growth, well diffusion | ATCC27853 | 100 µg/mL | inhibition zone | 11 mm
O=C(O)c1cn(C2CC2)c2cc(N3CCNCC3)c(F)cc2c1=O | Pseudomonas aeruginosa | microbial growth, broth dilution |  |  | MIC90 | 1.56 µM (≈ 0.517 µg/mL)
